# What was measured:
# L1210 = experiment: Cytotoxicity against mouse L1210 cells after 72 hrs by MTT assay; assay type: functional, cell-based; conditions: L1210, 72 h
# Outline: (§1)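 Murine B16 melanoma and L1210 lymphoma cells in culture were exposed to compound continuously for 72 h. Viability was read by MTT assay, and IC₅₀ was derived from growth inhibition.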
# B16 = experiment: Cytotoxicity against mouse B16 cells after 72 hrs by MTT assay; assay type: functional, cell-based; conditions: B16, 72 h; outline: as §1
# HL-60(TB) = experiment: Growth inhibition of human HL-60(TB) cells; assay type: functional
# MOLT-4 = experiment: Growth inhibition of human MOLT4 cells; assay type: functional
# NCI-H23 = experiment: Growth inhibition of human NCI-H23 cells; assay type: functional
# NCI-H322M = experiment: Growth inhibition of human NCI-H322M cells; assay type: functional
# NCI-H522 = experiment: Growth inhibition of human NCI-H522 cells; assay type: functional
# HCT-116 = experiment: Growth inhibition of human HCT116 cells; assay type: functional
# SF-295 = experiment: Growth inhibition of human SF295 cells; assay type: functional
# SF-539 = experiment: Growth inhibition of human SF539 cells; assay type: functional
# SNB-19 = experiment: Growth inhibition of human SNB19 cells; assay type: functional
# U-251 = experiment: Growth inhibition of human U251 cells; assay type: functional
# LOX IMVI = experiment: Growth inhibition of human LOXIMVI cells; assay type: functional
# Malme-3M = experiment: Growth inhibition of human MALME-3M cells; assay type: functional
# SK-MEL-5 = experiment: Growth inhibition of human SK-MEL-5 cells; assay type: functional
# UACC-257 = experiment: Growth inhibition of human UACC257 cells; assay type: functional
# SK-OV-3 = experiment: Growth inhibition of human SKOV3 cells; assay type: functional
# CAKI-1 = experiment: Growth inhibition of human Caki1 cells; assay type: functional
# RXF 393 = experiment: Growth inhibition of human RXF393 cells; assay type: functional
# MDA-MB-231 = experiment: Growth inhibition of human MDA-MB-231 cells; assay type: functional
# BT-549 = experiment: Growth inhibition of human BT549 cells; assay type: functional
# T47D = experiment: Growth inhibition of human T47D cells; assay type: functional; conditions: read-out: pTGI
# MDA-MB-435 [1] = experiment: Cytotoxicity against human MDA-MB-435 cells after 48 hrs by SRB assay; assay type: functional, cell-based; conditions: MDA-MB-435, 48 h
# A10 = experiment: Induction of interphase microtubule depolymerization in rat A10 cells; assay type: functional, cell-based
# MDA-MB-435 [2] = experiment: Ratio of EC50 for interphase microtubule depolymerization in rat A10 cells to IC50 for cytotoxicity against human MDA-MB-435 cells; assay type: functional
# [3] = Aqueous solubility of the compound; assay type: physicochemical
# Outline: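 Maximum aqueous solubility was measured with a modified filter-plate solubility protocol.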
compound,measurement,setting,value
COc1ccc(/C=C\c2cc(OC)c(OC)c(OC)c2)cc1O [COMBRETASTATIN A4],IC50,L1210,0.003 µM
same,IC50,B16,0.002 µM
COc1ccc([C@H]2[C@H](c3cc(OC)c(OC)c(OC)c3)C(C)=NN2C(C)=O)cc1[N+](=O)[O-] (relative stereo),IC50,L1210,32.5 µM
same,IC50,B16,> 100 µM
COc1cc([C@@H]2C(C)=NN(C(C)=O)[C@H]2c2ccc([N+](=O)[O-])cc2)cc(OC)c1OC (relative stereo),IC50,L1210,> 100 µM
same,IC50,B16,> 100 µM
COc1cc([C@@H]2C(C)=NN(C(C)=O)[C@H]2c2ccc(Br)cc2)cc(OC)c1OC (relative stereo),IC50,L1210,33 µM
same,IC50,B16,> 100 µM
COc1ccc(OC)c([C@H]2[C@H](c3cc(OC)c(OC)c(OC)c3)C(C)=NN2C(C)=O)c1 (relative stereo),IC50,L1210,> 100 µM
same,IC50,B16,> 100 µM
COc1ccc([C@H]2[C@H](c3cc(OC)c(OC)c(OC)c3)C(C)=NN2C(C)=O)cc1OC (relative stereo),IC50,L1210,34 µM
same,IC50,B16,> 100 µM
COc1cc([C@@H]2C(C)=NN(C(C)=O)[C@H]2c2cccc([N+](=O)[O-])c2)cc(OC)c1OC (relative stereo),IC50,L1210,> 100 µM
same,IC50,B16,> 100 µM
COc1ccc([C@H]2[C@H](c3cc(OC)c(OC)c(OC)c3)C(C)=NN2C(C)=O)cc1 (relative stereo),IC50,L1210,8.4 µM
same,IC50,B16,95 µM
COc1cc([C@@H]2C(C)=NN(C(C)=O)[C@H]2c2ccc(C)cc2)cc(OC)c1OC (relative stereo),IC50,L1210,6 µM
same,IC50,B16,45.5 µM
COc1cc([C@@H]2C(C)=NN(C(C)=O)[C@H]2c2ccc(Cl)cc2)cc(OC)c1OC (relative stereo),IC50,L1210,> 100 µM
same,IC50,B16,> 100 µM
COc1cc([C@@H]2C(C)=NN(C(C)=O)[C@H]2c2cc(OC)c(OC)c(OC)c2)cc(OC)c1OC (relative stereo),IC50,L1210,> 100 µM
same,IC50,B16,> 100 µM
COc1ccc([C@H]2[C@H](c3cc(OC)c(OC)c(OC)c3)C(C)=NN2C(C)=O)cc1O (relative stereo),IC50,L1210,3.3 µM
same,IC50,B16,6.8 µM
same,GI50,HL-60(TB),1.78 µM
same,TGI,HL-60(TB); read-out: pTGI (converted),7.76 µM
same,GI50,MOLT-4,5.75 µM
same,TGI,MOLT-4; read-out: pTGI,> 100 µM
same,GI50,NCI-H23,3.72 µM
same,TGI,NCI-H23; read-out: pTGI,> 100 µM
same,GI50,NCI-H322M,4.27 µM
same,TGI,NCI-H322M; read-out: pTGI (converted),51.3 µM
same,GI50,NCI-H522,0.372 µM
same,TGI,NCI-H522; read-out: pTGI (converted),11.7 µM
same,GI50,HCT-116,3.02 µM
same,TGI,HCT-116; read-out: pTGI (converted),34.7 µM
same,GI50,SF-295,2.57 µM
same,TGI,SF-295; read-out: pTGI,> 100 µM
same,GI50,SF-539,0.741 µM
same,TGI,SF-539; read-out: pTGI (converted),4.37 µM
same,GI50,SNB-19,4.37 µM
same,TGI,SNB-19; read-out: pTGI,> 100 µM
same,GI50,U-251,3.24 µM
same,TGI,U-251; read-out: pTGI,> 100 µM
same,GI50,LOX IMVI,2.24 µM
same,TGI,LOX IMVI; read-out: pTGI,> 100 µM
same,GI50,Malme-3M,0.891 µM
same,TGI,Malme-3M; read-out: pTGI,> 100 µM
same,GI50,SK-MEL-5,1.17 µM
same,TGI,SK-MEL-5; read-out: pTGI (converted),14.1 µM
same,GI50,UACC-257,> 100 µM
same,TGI,UACC-257; read-out: pTGI,> 100 µM
same,GI50,SK-OV-3,2.19 µM
same,TGI,SK-OV-3; read-out: pTGI (converted),9.55 µM
same,GI50,CAKI-1,5.37 µM
same,TGI,CAKI-1; read-out: pTGI,> 100 µM
same,GI50,RXF 393,3.09 µM
same,TGI,RXF 393; read-out: pTGI,> 100 µM
same,GI50,MDA-MB-231,4.07 µM
same,TGI,MDA-MB-231; read-out: pTGI,> 100 µM
same,GI50,BT-549,1.45 µM
same,TGI,BT-549; read-out: pTGI,> 100 µM
same,TGI,T47D,> 100 µM
same,IC50,MDA-MB-435 [1],0.9 µM
same,EC50,A10,4.1 µM
same,Ratio,MDA-MB-435 [2],4.5
same,solubility,[3],372 µM
COc1cc([C@@H]2C(C)=NN(C(C)=O)[C@H]2c2ccc(Cl)c(Cl)c2)cc(OC)c1OC (relative stereo),IC50,L1210,36 µM
same,IC50,B16,> 100 µM
COc1cc([C@@H]2C(C)=NN(C(C)=O)[C@H]2c2ccccc2)cc(OC)c1OC (relative stereo),IC50,L1210,47 µM
same,IC50,B16,> 100 µM

# Source: ChEMBL document CHEMBL1800024, “A novel class of trans-methylpyrazoline analogs of combretastatins: synthesis and in-vitro biological testing” (Eur J Med Chem, 2011)
